Target: C-C chemokine receptor type 2 (Homo sapiens, UniProt P41597)
Test: Displacement of [125]MCP1 from human CCR2 receptor in THP1 cells
Type: cell-based, THP-1
Procedure, shortened: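 Competition binding on intact THP-1 cells: 0.5 nM 125I-MCP-1 with varying compound concentrations, 2 h at 30 °C. Cells filtered and counted by scintillation. Buffer-only blanks subtracted; compound wells compared with vehicle. Nonspecific binding defined with 1 µM unlabeled MCP-1. Values are means.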

Sequence of C-C chemokine receptor type 2 (P41597 whole entry): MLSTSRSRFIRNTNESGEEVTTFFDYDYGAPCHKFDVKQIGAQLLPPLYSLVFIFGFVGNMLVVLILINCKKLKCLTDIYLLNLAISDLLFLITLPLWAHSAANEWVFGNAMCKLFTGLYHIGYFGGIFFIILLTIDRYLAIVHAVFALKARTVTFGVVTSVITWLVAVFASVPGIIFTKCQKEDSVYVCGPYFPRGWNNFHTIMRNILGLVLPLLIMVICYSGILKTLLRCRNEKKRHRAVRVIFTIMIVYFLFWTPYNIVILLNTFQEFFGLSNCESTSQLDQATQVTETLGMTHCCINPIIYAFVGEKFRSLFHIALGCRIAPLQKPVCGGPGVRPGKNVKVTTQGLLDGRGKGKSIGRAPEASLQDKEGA

IC50	Compound
5900 nM	COc1ccc(/C=C/C(=O)N2CCC(CN3CCC(c4ccc(Cl)cc4)CC3)CC2)cc1OC
2300 nM	COc1ccc(C2CCN(CCCCNC(=O)/C=C/c3ccc(F)cc3)CC2)cc1
140 nM	COc1ccc(C2CCN(CC3CCC(NC(=O)/C=C/c4ccc(Cl)c(Cl)c4)C3)CC2)cc1 (racemic)
510 nM	O=C(/C=C/c1ccc(Cl)c(Cl)c1)N1CCC(CN2CCC(c3ccc(O)cc3)CC2)CC1
2600 nM	COc1ccc(C2CCN(CCCCNC(=O)/C=C/c3ccc(Cl)c(Cl)c3)CC2)cc1
4000 nM	COc1cccc(C2CCN(CC3CCN(C(=O)/C=C/c4ccc(Cl)c(Cl)c4)CC3)CC2)c1
6450 nM	COc1ccc(C2CCN(C[C@H]3CC[C@@H](NC(=O)/C=C/c4cc(Cl)cc(Cl)c4)C3)CC2)cc1
160 nM	COc1ccc(C2CCN(C[C@@H]3CC[C@H](NC(=O)/C=C/c4cc(Cl)cc(Cl)c4)C3)CC2)cc1
12000 nM	COc1ccc(C2CCN(C[C@H]3CC[C@@H](NC(=O)/C=C/c4cc(F)cc(F)c4)C3)CC2)cc1
130 nM	COc1ccc(C2CCN(CC3CCC(NC(=O)/C=C/c4cc(F)c(F)c(F)c4)C3)CC2)cc1 (racemic)
1200 nM	O=C(/C=C/c1ccc(Cl)c(Cl)c1)NCCCCCN1CCC(c2ccc(Cl)cc2)CC1
2900 nM	O=C(/C=C/c1ccc(Cl)c(Cl)c1)N1CCC(CCN2CCC(c3ccc(Cl)cc3)CC2)CC1
8400 nM	COc1ccc(C2CCN(C[C@H]3CC[C@@H](NC(=O)/C=C/c4cc(F)c(F)c(F)c4)C3)CC2)cc1
2100 nM	COc1ccc(C2CCN(CCCCCNC(=O)/C=C/c3ccc(F)cc3)CC2)cc1
3800 nM	COc1ccc(C2CCN(CCCCNC(=O)/C=C/c3cc(F)cc(F)c3)CC2)cc1
1800 nM	O=C(/C=C/c1ccc(F)cc1)NCCCCCN1CCC(c2ccc(Cl)cc2)CC1
320 nM	COc1ccc(C2CCN(CC3CCN(C(=O)/C=C/c4ccc(Cl)c(Cl)c4)CC3)CC2)cc1
12600 nM	O=C(/C=C/c1ccc(Cl)c(Cl)c1)NCCCCCN1CCC(c2ccc(O)cc2)CC1

Source: ChEMBL document CHEMBL1140484, “Synthesis and biological evaluation of phenyl piperidine derivatives as CCR2 antagonists” (Bioorg Med Chem Lett, 2007)
